What was measured:
[1] = test system: HCT-116; test: Cytotoxicity against human HCT116 cells after 72 hrs by phosphatase assay; format: functional, cell-based; details: HCT-116, 72 h
Summary of the method: (§1)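 Cells diluted to 30,000 cells/mL in DMEM with 10% FBS and seeded into 96-well plates (100 μL per well), then grown 24 h at 37 °C under 5% CO2. Test agents were made as 1 mM DMSO stocks with 10-fold serial dilutions and tested at six concentrations over 0–1,000 nM or 0–10,000 nM, in duplicate, for 72 h. Acid phosphatase read-out: substrate in 0.1 M NaOAc pH 5.5 with 0.1% Triton X-100, 15 min at 37 °C, stopped with NaOH, A405.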

[2] = test system: HCT-116/VM46; test: Cytotoxicity against vinblastine-resistant human HCT116/VM46 cells after 72 hrs by phosphatase assay; format: functional, cell-based; details: HCT-116/VM46, 72 h
Summary of the method: as §1, with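 “A405. IC50 is the mean of 4–16 determinations.” for “A405.”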

Row | SMILES | IC50 [1] [nM] | IC50 [2] [nM]
1 | CC[C@]1(NC)C[C@H]2CN(CCc3c([nH]c4ccccc34)[C@@](C(=O)OC)(c3cc4c(cc3OC)N(C)[C@H]3[C@@](O)(C(=O)OC)[C@H](OC(C)=O)[C@]5(CC)C=CCN6CC[C@]43[C@@H]65)C2)C1 | 60 | 8500
2 | CCNC(=O)N(C)[C@@]1(CC)C[C@H]2CN(CCc3c([nH]c4ccccc34)[C@@](C(=O)OC)(c3cc4c(cc3OC)N(C)[C@H]3[C@@](O)(C(=O)OC)[C@H](OC(C)=O)[C@]5(CC)C=CCN6CC[C@]43[C@@H]65)C2)C1 | 520 | 8500
3 | CC[C@]1(OC(=O)N(C)C)C[C@H]2CN(CCc3c([nH]c4ccccc34)[C@@](C(=O)OC)(c3cc4c(cc3OC)N(C)[C@H]3[C@@](O)(C(=O)OC)[C@H](OC(C)=O)[C@]5(CC)C=CCN6CC[C@]43[C@@H]65)C2)C1 | 4700 | 9100
4 | CC[C@]1(NC(C)=O)C[C@H]2CN(CCc3c([nH]c4ccccc34)[C@@](C(=O)OC)(c3cc4c(cc3OC)N(C)[C@H]3[C@@](O)(C(=O)OC)[C@H](OC(C)=O)[C@]5(CC)C=CCN6CC[C@]43[C@@H]65)C2)C1 | 90 | 
5 | CC[C@]1(N=C=S)C[C@H]2CN(CCc3c([nH]c4ccccc34)[C@@](C(=O)OC)(c3cc4c(cc3OC)N(C)[C@H]3[C@@](O)(C(=O)OC)[C@H](OC(C)=O)[C@]5(CC)C=CCN6CC[C@]43[C@@H]65)C2)C1 | 530 | 
6 | CC[C@]1(NC(N)=O)C[C@H]2CN(CCc3c([nH]c4ccccc34)[C@@](C(=O)OC)(c3cc4c(cc3OC)N(C)[C@H]3[C@@](O)(C(=O)OC)[C@H](OC(C)=O)[C@]5(CC)C=CCN6CC[C@]43[C@@H]65)C2)C1 | 7.5 | 4400
7 | CC[C@]1(NC(=S)N(C)C)C[C@H]2CN(CCc3c([nH]c4ccccc34)[C@@](C(=O)OC)(c3cc4c(cc3OC)N(C)[C@H]3[C@@](O)(C(=O)OC)[C@H](OC(C)=O)[C@]5(CC)C=CCN6CC[C@]43[C@@H]65)C2)C1 | 8.7 | 250
8 | CC[C@]1(NC=O)C[C@H]2CN(CCc3c([nH]c4ccccc34)[C@@](C(=O)OC)(c3cc4c(cc3OC)N(C)[C@H]3[C@@](O)(C(=O)OC)[C@H](OC(C)=O)[C@]5(CC)C=CCN6CC[C@]43[C@@H]65)C2)C1 | 85 | 
9 | CC[C@]1(NC(=O)Nc2ccc(F)cc2)C[C@H]2CN(CCc3c([nH]c4ccccc34)[C@@](C(=O)OC)(c3cc4c(cc3OC)N(C)[C@H]3[C@@](O)(C(=O)OC)[C@H](OC(C)=O)[C@]5(CC)C=CCN6CC[C@]43[C@@H]65)C2)C1 | 3.9 | 400
10 | CCN(CC)C(=O)N[C@@]1(CC)C[C@H]2CN(CCc3c([nH]c4ccccc34)[C@@](C(=O)OC)(c3cc4c(cc3OC)N(C)[C@H]3[C@@](O)(C(=O)OC)[C@H](OC(C)=O)[C@]5(CC)C=CCN6CC[C@]43[C@@H]65)C2)C1 | 6.7 | 450
11 | CC[C@]1(NC(=O)NCc2ccccn2)C[C@H]2CN(CCc3c([nH]c4ccccc34)[C@@](C(=O)OC)(c3cc4c(cc3OC)N(C)[C@H]3[C@@](O)(C(=O)OC)[C@H](OC(C)=O)[C@]5(CC)C=CCN6CC[C@]43[C@@H]65)C2)C1 | 5.6 | 670
12 | CC[C@]1(NC(=S)NCCc2ccc(F)cc2)C[C@H]2CN(CCc3c([nH]c4ccccc34)[C@@](C(=O)OC)(c3cc4c(cc3OC)N(C)[C@H]3[C@@](O)(C(=O)OC)[C@H](OC(C)=O)[C@]5(CC)C=CCN6CC[C@]43[C@@H]65)C2)C1 | 60 | 750
13 | CC[C@@H]1C[C@H]2CN(CCc3c([nH]c4ccccc34)[C@@](C(=O)OC)(c3cc4c(cc3OC)N(C)[C@H]3[C@@](O)(C(=O)OC)[C@H](OC(C)=O)[C@]5(CC)C=CCN6CC[C@]43[C@@H]65)C2)C1 [ROSEAMINE] | 60 | 
14 | CC[C@]1(N)C[C@H]2CN(CCc3c([nH]c4ccccc34)[C@@](C(=O)OC)(c3cc4c(cc3OC)N(C)[C@H]3[C@@](O)(C(=O)OC)[C@H](OC(C)=O)[C@]5(CC)C=CCN6CC[C@]43[C@@H]65)C2)C1 | 600 | > 10000
15 | CC[C@]1(NC(=O)Nc2ccccc2)C[C@H]2CN(CCc3c([nH]c4ccccc34)[C@@](C(=O)OC)(c3cc4c(cc3OC)N(C)[C@H]3[C@@](O)(C(=O)OC)[C@H](OC(C)=O)[C@]5(CC)C=CCN6CC[C@]43[C@@H]65)C2)C1 | 5.1 | 390
16 | CC[C@]1(SC#N)C[C@H]2CN(CCc3c([nH]c4ccccc34)[C@@](C(=O)OC)(c3cc4c(cc3OC)N(C)[C@H]3[C@@](O)(C(=O)OC)[C@H](OC(C)=O)[C@]5(CC)C=CCN6CC[C@]43[C@@H]65)C2)C1 | 550 | 

Row | SMILES | IC50 [1] [nM] | IC50 [2] [nM]
17 | CC[C@]1(NC(=O)NCCc2ccccc2)C[C@H]2CN(CCc3c([nH]c4ccccc34)[C@@](C(=O)OC)(c3cc4c(cc3OC)N(C)[C@H]3[C@@](O)(C(=O)OC)[C@H](OC(C)=O)[C@]5(CC)C=CCN6CC[C@]43[C@@H]65)C2)C1 | 6.3 | 590
18 | CC[C@]1(N=[N+]=[N-])C[C@H]2CN(CCc3c([nH]c4ccccc34)[C@@](C(=O)OC)(c3cc4c(cc3OC)N(C)[C@H]3[C@@](O)(C(=O)OC)[C@H](OC(C)=O)[C@]5(CC)C=CCN6CC[C@]43[C@@H]65)C2)C1 | 690 | 
19 | CC[C@]1(NC(=O)OC)C[C@H]2CN(CCc3c([nH]c4ccccc34)[C@@](C(=O)OC)(c3cc4c(cc3OC)N(C)[C@H]3[C@@](O)(C(=O)OC)[C@H](OC(C)=O)[C@]5(CC)C=CCN6CC[C@]43[C@@H]65)C2)C1 | 75 | 
20 | CC[C@]1(NC(=O)Nc2ccc(C(F)(F)F)cc2)C[C@H]2CN(CCc3c([nH]c4ccccc34)[C@@](C(=O)OC)(c3cc4c(cc3OC)N(C)[C@H]3[C@@](O)(C(=O)OC)[C@H](OC(C)=O)[C@]5(CC)C=CCN6CC[C@]43[C@@H]65)C2)C1 | 7.1 | 610
21 | CC[C@]1(NC(=O)NCc2ccco2)C[C@H]2CN(CCc3c([nH]c4ccccc34)[C@@](C(=O)OC)(c3cc4c(cc3OC)N(C)[C@H]3[C@@](O)(C(=O)OC)[C@H](OC(C)=O)[C@]5(CC)C=CCN6CC[C@]43[C@@H]65)C2)C1 | 5.1 | 530
22 | CC[C@]1(NC(=O)Nc2ccc(C)cc2)C[C@H]2CN(CCc3c([nH]c4ccccc34)[C@@](C(=O)OC)(c3cc4c(cc3OC)N(C)[C@H]3[C@@](O)(C(=O)OC)[C@H](OC(C)=O)[C@]5(CC)C=CCN6CC[C@]43[C@@H]65)C2)C1 | 4.8 | 330
23 | CC[C@]12C=CCN3CC[C@@]4(c5cc([C@@]6(C(=O)OC)C[C@@H]7CN(CCc8c6[nH]c6ccccc86)C[C@@](CC)(N(C)C)C7)c(OC)cc5N(C)[C@H]4[C@@](O)(C(=O)OC)[C@@H]1OC(C)=O)[C@@H]32 | 980 | > 10000
24 | CC[C@]1(NC(=O)Nc2ccc(Cl)cc2)C[C@H]2CN(CCc3c([nH]c4ccccc34)[C@@](C(=O)OC)(c3cc4c(cc3OC)N(C)[C@H]3[C@@](O)(C(=O)OC)[C@H](OC(C)=O)[C@]5(CC)C=CCN6CC[C@]43[C@@H]65)C2)C1 | 6.7 | 590
25 | CC[C@]1(NC(=O)NC2CCCCC2)C[C@H]2CN(CCc3c([nH]c4ccccc34)[C@@](C(=O)OC)(c3cc4c(cc3OC)N(C)[C@H]3[C@@](O)(C(=O)OC)[C@H](OC(C)=O)[C@]5(CC)C=CCN6CC[C@]43[C@@H]65)C2)C1 | 5.4 | 450
26 | CC[C@]1(NC(=O)Nc2ccc(OC)cc2)C[C@H]2CN(CCc3c([nH]c4ccccc34)[C@@](C(=O)OC)(c3cc4c(cc3OC)N(C)[C@H]3[C@@](O)(C(=O)OC)[C@H](OC(C)=O)[C@]5(CC)C=CCN6CC[C@]43[C@@H]65)C2)C1 | 2 | 230
27 | CC[C@]1(NC(=O)NC(C)(C)C)C[C@H]2CN(CCc3c([nH]c4ccccc34)[C@@](C(=O)OC)(c3cc4c(cc3OC)N(C)[C@H]3[C@@](O)(C(=O)OC)[C@H](OC(C)=O)[C@]5(CC)C=CCN6CC[C@]43[C@@H]65)C2)C1 | 20 | 670
28 | CCCCNC(=O)N[C@@]1(CC)C[C@H]2CN(CCc3c([nH]c4ccccc34)[C@@](C(=O)OC)(c3cc4c(cc3OC)N(C)[C@H]3[C@@](O)(C(=O)OC)[C@H](OC(C)=O)[C@]5(CC)C=CCN6CC[C@]43[C@@H]65)C2)C1 | 4.6 | 270
29 | CC[C@]1(NC(=O)N2CCOCC2)C[C@H]2CN(CCc3c([nH]c4ccccc34)[C@@](C(=O)OC)(c3cc4c(cc3OC)N(C)[C@H]3[C@@](O)(C(=O)OC)[C@H](OC(C)=O)[C@]5(CC)C=CCN6CC[C@]43[C@@H]65)C2)C1 | 4.5 | 360
30 | CC[C@]1(NC(=O)NCCO)C[C@H]2CN(CCc3c([nH]c4ccccc34)[C@@](C(=O)OC)(c3cc4c(cc3OC)N(C)[C@H]3[C@@](O)(C(=O)OC)[C@H](OC(C)=O)[C@]5(CC)C=CCN6CC[C@]43[C@@H]65)C2)C1 | 8.8 | > 1000
31 | CC[C@]1(NC(=O)Oc2ccc([N+](=O)[O-])cc2)C[C@H]2CN(CCc3c([nH]c4ccccc34)[C@@](C(=O)OC)(c3cc4c(cc3OC)N(C)[C@H]3[C@@](O)(C(=O)OC)[C@H](OC(C)=O)[C@]5(CC)C=CCN6CC[C@]43[C@@H]65)C2)C1 | 55 | 

Reference: ChEMBL document CHEMBL2311295 (J Med Chem, 2013)
